Compound activity from PubChem.
KCNK9 block – KCNK9 potassium channel inhibitors, primary screen, HEK293 cells, thallium flux. Potassium channel subfamily K member 9 (Homo sapiens), Q9NPC2. FluxOR thallium flux fluorescence; active compounds read low. B-score at 10 µM. 1.2% of 310,000 active;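 active means ratio B-score over 3 SD below the library mean, with starting fluorescence within 5 SD of its mean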;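 further: negative B-score means less thallium flux so channel inhibition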
Cl transport mod – KCC2 cotransporter modulators, thallium flux, primary screen, cell-based, HEK293 KCC2, FluoZin-2 fluorescence, MLSMR. 2.2% of 190,000 active. B-score of Tl+ flux slope (higher = more flux/activation; lower = inhibition) at 10 µM. KCC2 cells, thallium flux FluoZin-2 fluorescence. Solute carrier family 12 member 5 (Homo sapiens), Q9H2X9;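 active means thallium flux slope and its plate-corrected score both differing from the plate sample mean at a set confidence after two filtering rounds, in either direction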;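 further: slope of fluorescence scaled to starting intensity during 10 to 20 s after thallium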
KCNQ1 inh – inhibitors of human KCNQ1 channel, primary screen, cell-based, thallium flux, high-throughput. B-score at 10 µM. 1.3% of 310,000 active. Potassium voltage-gated channel subfamily KQT member 1 (Homo sapiens), P51787. AID 2642, 2010. CHO-K1 KCNQ1, FluxOR thallium flux fluorescence; active compounds read high;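 active means compounds whose thallium flux B-score, printed positive for inhibition, exceeds three library SD while starting fluorescence stays within three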;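 further: channel opened by potassium depolarization with thallium stimulus after 20 min compound exposure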
KCNQ1 pot – potentiators or activators of KCNQ1 channel, primary screen, cell-based, thallium flux, high-throughput; Potassium voltage-gated channel subfamily KQT member 1 (Homo sapiens), P51787; CHO-K1 KCNQ1, thallium flux FluxOR fluorescence; active compounds read high; B-score at 10 µM; 0.35% of 310,000 active;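 active means fluorescence ratio B-score, a plate-corrected score, at least three library SD, with initial intensity B-score within 5 SD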
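Assay system: CHO-K1 cells stably expressing KCNQ1; Medium: assay buffer with matched DMSO; Also added: K+/Tl+ depolarizing stimulus; Dosing: single dose; Timing: dye 90 min, compound 20 min, room temperature; Measured by: kinetic FluxOR thallium fluorescence, 10-s 1-Hz baseline, 110-s post-stimulus read; Read-out: peak-minus-minimum fluorescence over initial fluorescence, negative-control normalized, B-scored.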
KCNK3 block – human KCNK3 channel inhibitors, primary screen, CHO cells, FluxOR thallium flux, B-score; Potassium channel subfamily K member 3 (Homo sapiens), O14649; FluxOR fluorescence; active compounds read low; B-score at 10 µM; 0.84% of 340,000 active; AID 602410, 2012;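 active means B-score under library mean minus 4 SD, starting fluorescence ratio at most library mean plus 5 SD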;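 further: more negative B-score means stronger inhibition of thallium flux through KCNK3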
hERG protect – hERG rescue from dofetilide block, primary screen, cell-based, CHO-hERG, FluxOR thallium flux, dofetilide IC70. Voltage-gated inwardly rectifying potassium channel KCNH2 (Homo sapiens), Q12809. dofetilide IC70 present. activation (rescue from dofetilide block), less the hit threshold, % at 10 µM. 0.51% of 310,000 active;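 active means activation above the mean of controls blocked by dofetilide plus 5 SD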;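 further: thallium influx through hERG after potassium depolarization seen as dye fluorescence rise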
KCNK9 block conf – KCNK9 potassium channel inhibitors, confirmation, HEK293 cells, thallium flux, duplicate. shares compounds with KCNK9 block. FluxOR thallium flux fluorescence. inhibition, % at 10 µM. 43% of 4,900 active;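 active means thallium signal inhibited by more than 5 SD of the compound-free buffer control wells, on both duplicate plates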
Kir21 sel – mouse Kir2.1 channel inhibition, confirmation, selectivity assay for KCNK9 modulator project, cell-based, HEK293, thallium flux; shares compounds with KCNK9 block; Kir2.1 cells, FluxOR thallium flux fluorescence; inhibition, % at 10 µM; 4% of 4,900 active; AID 492993, 2010;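 active means thallium signal drop more than 5 SD beyond the mean of the no-compound control wells, seen in both duplicate plates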;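 further: signal is fluorescence rise after thallium addition divided by baseline fluorescence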
HEK293 Tl ctr – thallium flux in non-induced HEK293 cells, confirmation, counter-screen for KCNK9 inhibitor project, cell-based, second counter screen, non-induced KCNK9-HEK293. shares compounds with KCNK9 block. FluxOR thallium flux. inhibition, % at 10 µM. 40% of 4,900 active. AID 492997, 2010;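 active means thallium signal drop beyond 5 SD of the untreated control mean, on both duplicate plates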
Large screens that a line does not name were inactive (follow-up assays come after a bar, where shown). Rows were chosen to be rich in hits. Some 4.1% of all compounds tested hit in one or more screens of this group.

Nc1[nH]n2c(=O)c3c(nc2c1N=Nc1ccc(Cl)cc1)CCCC3	KCNK9 block -9.6 (no result: Cl transport mod) | KCNK9 block conf 39% | Kir21 sel inactive | HEK293 Tl ctr inactive
CCOC(=O)C1(Cc2ccccc2)CCN(Cc2cccn2-c2nccs2)CC1	none | KCNK9 block conf inactive | Kir21 sel inactive | HEK293 Tl ctr inactive
CC(=NNC(=S)N1CC2CCC(CC2)C1)c1ccncn1	none (no result: KCNK9 block, Cl transport mod, KCNQ1 inh, KCNQ1 pot, hERG protect)
CCOC(=O)c1c(NC(=O)CCc2ccc(CC)o2)sc(C)c1C	none | KCNK9 block conf inactive | Kir21 sel inactive | HEK293 Tl ctr 24%
COC(=O)[C@]1(Cc2ccccc2)N[C@H](CN(C)C(=O)COc2ccccc2)[C@@H]2C(=O)N(Cc3ccccc3)C(=O)[C@@H]21	none (no result: KCNK9 block, Cl transport mod, KCNQ1 inh, KCNQ1 pot, hERG protect)
O=C(CSCc1ccccc1)N1CCN(c2cccc(C(F)(F)F)c2)CC1	none | KCNK9 block conf inactive | Kir21 sel inactive | HEK293 Tl ctr inactive
Cc1nnc(SCC(=O)Nc2sc3c(c2C(=O)c2ccccc2)CCCC3)s1	none | KCNK9 block conf inactive | Kir21 sel inactive | HEK293 Tl ctr inactive
COc1cccc(C(=O)N(Cc2nc(-c3cccc(C)c3)no2)C(C)C)c1OC	none | KCNK9 block conf inactive | Kir21 sel inactive | HEK293 Tl ctr inactive
COC(=O)c1ccc(NC(=O)CCc2nnc3ccc(N4CCC5(CC4)OCCO5)nn23)cc1	none (no result: Cl transport mod)
Cc1cc(C(=O)COC(=O)C23CC4CC(CC(O)(C4)C2)C3)c(C)n1C	none (no result: KCNK9 block, Cl transport mod, KCNQ1 inh, KCNQ1 pot, hERG protect)
COc1ccc(NS(=O)(=O)c2ccc3c(c2)N(C(C)=O)CCO3)cc1	none (no result: Cl transport mod)
O=S(=O)(NCC(c1ccco1)N1CCN(c2ccccc2F)CC1)c1ccc(F)cc1 (stereo not drawn)	KCNK9 block -13 | KCNK9 block conf 46% | Kir21 sel inactive | HEK293 Tl ctr 34%
Cc1ccc(C)c(OCCCNCc2ccccc2)c1	none (no result: Cl transport mod)
Cc1cccc(-c2n[nH]c(=S)n2Cc2ccccc2)c1	none
Cc1cc(C)n(-c2ccc(C(=O)NCC(c3ccco3)N3CCCC3)cc2)n1 (stereo not drawn)	none (no result: KCNK9 block, Cl transport mod, KCNQ1 inh, KCNQ1 pot, hERG protect)
CCOc1ccc(/C=C2\SC(=S)N(C)C2=O)cc1OC	none
CN(C)C(CNc1ncnc2sccc12)c1cccs1 (stereo not drawn)	none
CC(C)c1c(C(=O)N/N=C/c2ccc3c(c2)OCO3)nnn1-c1nonc1N	none (no result: Cl transport mod)
Cc1ccc(C(=O)Nc2nc(-c3ccccn3)cs2)o1	none
Cc1csc(CN(C)C(=O)CC2C(=O)NCCN2Cc2ccc(F)c(F)c2)n1 (stereo not drawn)	none (no result: Cl transport mod)
O=C(Cn1c(=O)c2c(ncn2C2CCCC2)n(Cc2ccccc2)c1=O)N1CCc2ccccc21	none | KCNK9 block conf inactive | Kir21 sel inactive | HEK293 Tl ctr inactive
CC(=O)N(C(C)=O)N1C(=O)/C(=C/c2ccc(Cl)cc2)SC1=S	none
CCCN(CCC)C(=O)Cn1c(=O)c2ccccc2n2c(=S)sc(-c3ccccc3C)c12	none | KCNK9 block conf inactive | Kir21 sel inactive | HEK293 Tl ctr inactive
